Measured values reported in ChEMBL document CHEMBL4622848, “Syntheses, in vitro α-amylase and α-glucosidase dual inhibitory activities of 4-amino-1,2,4-triazole derivatives their molecular docking and kinetic studies” (Bioorg Med Chem, 2020).

Tests used:
[1] = target: T1, Alpha amylase (Homo sapiens, UniProt P0DUB6); assay: Inhibition of alpha-amylase (unknown origin) using starch as substrate preincubated for 10 mins followed by substrate addition and measured after 10 mins by dinitrosalicylic acid reagent based assay
T1 sequence (P0DUB6 whole entry): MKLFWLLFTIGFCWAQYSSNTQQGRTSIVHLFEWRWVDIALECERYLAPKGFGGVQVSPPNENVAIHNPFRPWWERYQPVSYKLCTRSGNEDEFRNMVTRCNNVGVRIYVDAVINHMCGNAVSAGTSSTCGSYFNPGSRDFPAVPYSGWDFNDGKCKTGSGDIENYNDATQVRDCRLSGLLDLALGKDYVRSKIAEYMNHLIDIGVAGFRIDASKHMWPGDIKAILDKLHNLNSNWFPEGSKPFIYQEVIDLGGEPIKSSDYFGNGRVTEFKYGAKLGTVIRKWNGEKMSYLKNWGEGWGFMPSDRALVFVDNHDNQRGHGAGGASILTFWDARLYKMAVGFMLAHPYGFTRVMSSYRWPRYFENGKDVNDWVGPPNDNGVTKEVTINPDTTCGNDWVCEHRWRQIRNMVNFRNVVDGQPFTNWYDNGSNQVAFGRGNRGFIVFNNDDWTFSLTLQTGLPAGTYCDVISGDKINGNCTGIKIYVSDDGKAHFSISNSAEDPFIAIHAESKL
Summary of the method: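 Enzyme at 0.5 mg/mL in […] pH 6.9, preincubated 10 min at 25 °C with test sample (100, 200, 400, 800, 1000 µg/mL). Then 1% starch in 0.02 M sodium phosphate pH 6.9 added, 10 min at 25 °C.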

[2] = Inhibition of rat intestinal alpha-glucosidase using p-nitrophenyl-alpha-D-glucopyranoside as substrate preincubated for 5 mins followed by substrate addition and measured after 5 mins by spectrophotometric analysis
Summary of the method: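 Enzyme source: rat intestinal acetone powder in saline (100:1 w/v), sonicated and centrifuged; supernatant used. Samples (5 mg/mL in DMSO) in 100 mM phosphate buffer pH 6.8, incubated 5 min with enzyme. Then 5 mM p-nitrophenyl-α-D-glucopyranoside added, and p-nitrophenol read at 405 nm after 5 min. Blanks had buffer in place of substrate, controls had DMSO. Inhibition computed from control and sample absorbance.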

[3] = species: Homo sapiens; assay: Uncompetitive inhibition of alpha-glucosidase (unknown origin) assessed as Vmax using varying levels of para-nitrophenyl-R-D-maltoside as substrate incubated for 30 mins by Lineweaver-Burk plot analysis
Summary of the method: (§1)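 Enzyme at 0.2 mg/mL per well in deionized water with PIPES pH 7.0. Inhibitor at 0.0625–0.4 mM (0.0625, 0.125, 0.3, 0.4), substrate p-nitrophenyl-R-D-maltoside at 0.1, 0.2, 0.4, 0.8 and 1.0 mM. Incubated 30 min at 25 °C with readings at 1-min intervals on a plate reader. Km and Vmax derived by enzyme-kinetic graph fitting.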

[4] = species: Homo sapiens; assay: Uncompetitive inhibition of alpha-glucosidase (unknown origin) assessed as Km using varying levels of para-nitrophenyl-R-D-maltoside as substrate incubated for 30 mins by Lineweaver-Burk plot analysis; summary of the method: as §1
[5] = system: C(=N/n1cnnc1)\c1cc2ccccc2[nH]1; assay: (§2) Mixed type inhibition of alpha-amylase (unknown origin) assessed as Vmax using varying levels of para-nitrophenyl-R-D-maltoside as substrate incubated for 30 mins by Lineweaver-Burk plot analysis; conditions: Homo sapiens
Summary of the method: (§3)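 Kinetics run with inhibitor at 0.0625, 0.125, 0.3 and 0.4 mM and p-nitrophenyl-R-D-maltoside at 0.1, 0.2, 0.4, 0.8 and 1.0 mM. Enzyme at 0.2 mg/mL per well in deionized water, PIPES buffer pH 7.0, 30 min at 25 °C, absorbance on a plate reader. Vmax and Km obtained by enzyme-kinetic graph fitting.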

[6] = system: COc1cc(/C=N/n2cnnc2)cc(OC)c1Br; assay: as §2; conditions: Homo sapiens; summary of the method: as §3
[7] = system: COc1cc(/C=N/n2cnnc2)ccc1F; assay: as §2; conditions: Homo sapiens; summary of the method: as §3
[8] = system: COc1ccc(/C=N/n2cnnc2)c(F)c1; assay: as §2; conditions: Homo sapiens; summary of the method: as §3
[9] = system: Clc1ccc(/C=N/n2cnnc2)c(Cl)c1; assay: as §2; conditions: Homo sapiens; summary of the method: as §3
[10] = system: Nc1ncccc1/C=N/n1cnnc1; assay: as §2; conditions: Homo sapiens; summary of the method: as §3
[11] = system: O=[N+]([O-])c1cc(O)cc(/C=N/n2cnnc2)c1; assay: as §2; conditions: Homo sapiens; summary of the method: as §3
[12] = system: O=[N+]([O-])c1ccc(/C=N/n2cnnc2)cc1; assay: as §2; conditions: Homo sapiens; summary of the method: as §3
[13] = system: Oc1ccc(/C=N/n2cnnc2)cc1Br; assay: as §2; conditions: Homo sapiens; summary of the method: as §3
[14] = system: Oc1ccc(/C=N/n2cnnc2)cc1; assay: as §2; conditions: Homo sapiens; summary of the method: as §3
[15] = system: C(=N/n1cnnc1)\c1cc2ccccc2[nH]1; assay: (§4) Mixed type inhibition of alpha-amylase (unknown origin) assessed as Km using varying level of para-nitrophenyl-R-D-maltoside as substrate incubated for 30 mins by Lineweaver-Burk plot analysis; conditions: Homo sapiens; summary of the method: as §3
[16] = system: COc1cc(/C=N/n2cnnc2)cc(OC)c1Br; assay: as §4; conditions: Homo sapiens; summary of the method: as §3
[17] = system: COc1cc(/C=N/n2cnnc2)ccc1F; assay: as §4; conditions: Homo sapiens; summary of the method: as §3
[18] = system: COc1ccc(/C=N/n2cnnc2)c(F)c1; assay: as §4; conditions: Homo sapiens; summary of the method: as §3
[19] = system: Clc1ccc(/C=N/n2cnnc2)c(Cl)c1; assay: as §4; conditions: Homo sapiens; summary of the method: as §3
[20] = system: Nc1ncccc1/C=N/n1cnnc1; assay: as §4; conditions: Homo sapiens; summary of the method: as §3
[21] = system: O=[N+]([O-])c1cc(O)cc(/C=N/n2cnnc2)c1; assay: as §4; conditions: Homo sapiens; summary of the method: as §3
[22] = system: O=[N+]([O-])c1ccc(/C=N/n2cnnc2)cc1; assay: as §4; conditions: Homo sapiens; summary of the method: as §3
[23] = system: Oc1ccc(/C=N/n2cnnc2)cc1Br; assay: as §4; conditions: Homo sapiens; summary of the method: as §3
[24] = system: Oc1ccc(/C=N/n2cnnc2)cc1; assay: as §4; conditions: Homo sapiens; summary of the method: as §3

Row | IC50 [1] | IC50 [2] | Compound | also measured
1 | 2.18 µM | 2.49 µM | Clc1ccc(/C=N/n2cnnc2)c(Cl)c1 | Vmax [3]: 685 µM/min; Km [4]: 500 µM
2 | 6.23 µM | 6.34 µM | CC(C)(C)c1cc(/C=N/n2cnnc2)c(C(C)(C)C)cc1O | –
3 | 2.27 µM | 2.37 µM | Oc1ccc(/C=N/n2cnnc2)cc1Br | Vmax [3]: 698 µM/min; Km [4]: 400 µM
4 | 5.97 µM | 5.37 µM | O=[N+]([O-])c1cccc(/C=N/n2cnnc2)c1 | –
5 | 2.41 µM | 2.31 µM | O=[N+]([O-])c1cc(O)cc(/C=N/n2cnnc2)c1 | Vmax [3]: 695 µM/min; Km [4]: 500 µM
6 | 2.36 µM | 2.47 µM | O=[N+]([O-])c1ccc(/C=N/n2cnnc2)cc1 | Vmax [3]: 680 µM/min; Km [4]: 500 µM
7 | 5.12 µM | 5.46 µM | COc1cc(/C=N/n2cnnc2)cc(OC)c1OC | –
8 | 2.25 µM | 2.52 µM | COc1cc(/C=N/n2cnnc2)cc(OC)c1Br | Vmax [3]: 690 µM/min; Km [4]: 700 µM
9 | 6.41 µM | 6.3 µM | C(=N\n1cnnc1)/c1cc2ccc3cccc4ccc(c1)c2c34 | –
10 | 5.95 µM | 5.44 µM | Oc1ccc(/C=N/n2cnnc2)c(O)c1 | –
11 | 5.94 µM | 5.3 µM | COc1cc(/C=N/n2cnnc2)ccc1O | –
12 | 5.92 µM | 5.74 µM | Oc1ccc(/C=N/n2cnnc2)c(O)c1O | –
13 | 5.04 µM | 5.44 µM | C(=N\n1cnnc1)/c1ccc(OCc2ccccc2)cc1 | –
14 | 3.31 µM | 3.27 µM | COc1cc(/C=N/n2cnnc2)cc(OC)c1O | –
15 | 5.25 µM | 5.52 µM | COc1ccc(Br)c(/C=N/n2cnnc2)c1O | –
16 | 5.22 µM | 5.47 µM | CCOc1cc(/C=N/n2cnnc2)ccc1OC | –
17 | 4.36 µM | 4.28 µM | Clc1ccc(/C=N/n2cnnc2)cc1 | –
18 | 6.44 µM | 6.37 µM | CC(C)(C)c1ccc(/C=N/n2cnnc2)cc1 | –

Row | IC50 [1] | IC50 [2] | Compound | also measured
19 | 5.27 µM | 5.37 µM | Oc1ccc(O)c(/C=N/n2cnnc2)c1 | –
20 | – | – | Alpha amylase (Homo sapiens) (from UniProt P0DUB6) | Vmax [5]: 256 µM/min; Vmax [6]: 242 µM/min; Vmax [7]: 241 µM/min; Vmax [8]: 238 µM/min; Vmax [9]: 221 µM/min; Vmax [10]: 213 µM/min; Vmax [11]: 232 µM/min; Vmax [12]: 207 µM/min; Vmax [13]: 221 µM/min; Vmax [14]: 237 µM/min; Km [15]: 1500 µM; Km [16]: 1300 µM; Km [17]: 1300 µM; Km [18]: 1300 µM; Km [19]: 1200 µM; Km [20]: 1000 µM; Km [21]: 1300 µM; Km [22]: 900 µM; Km [23]: 1200 µM; Km [24]: 1300 µM
21 | 2.99 µM | 2.62 µM | Oc1ccc(/C=N/n2cnnc2)cc1 | Vmax [3]: 701 µM/min; Km [4]: 400 µM
22 | 5.27 µM | 5.41 µM | C(=N\n1cnnc1)/c1c2ccccc2cc2ccccc12 | –
23 | 4.34 µM | 4.27 µM | Cc1ccc(/C=N/n2cnnc2)c(C)c1 | –
24 | 2.9 µM | 2.33 µM | COc1ccc(/C=N/n2cnnc2)c(F)c1 | Vmax [3]: 701 µM/min; Km [4]: 500 µM
25 | 2.33 µM | 2.27 µM | COc1cc(/C=N/n2cnnc2)ccc1F | Vmax [3]: 697 µM/min; Km [4]: 500 µM
26 | 6.23 µM | 6.54 µM | COc1ccc(/C=N/n2cnnc2)cc1OCc1ccccc1 | –
27 | 4.37 µM | 4.29 µM | COc1cccc(OC)c1/C=N/n1cnnc1 | –
28 | 3.3 µM | 3.46 µM | COc1ccc(Br)cc1/C=N/n1cnnc1 | –
29 | 4.46 µM | 4.37 µM | O=[N+]([O-])c1ccc(Cl)c(/C=N/n2cnnc2)c1 | –
30 | 2.01 µM | 2.09 µM | C(=N\n1cnnc1)/c1cc2ccccc2[nH]1 | Vmax [3]: 703 µM/min; Km [4]: 300 µM
31 | 2.28 µM | 2.44 µM | Nc1ncccc1/C=N/n1cnnc1 | Vmax [3]: 685 µM/min; Km [4]: 500 µM
32 | 4.37 µM | 4.28 µM | COc1ccc(/C=N/n2cnnc2)c(OC)c1 | –
33 | – | 1.99 µM | C[C@H]1O[C@H](O[C@H]2[C@H](O)[C@@H](O)[C@@H](O[C@H]3[C@H](O)[C@@H](O)C(O)O[C@@H]3CO)O[C@@H]2CO)[C@H](O)[C@@H](O)[C@@H]1N[C@H]1C=C(CO)[C@@H](O)[C@H](O)[C@H]1O (some centres not stated) [ACARBOSE] | –
34 | 5.24 µM | 5.36 µM | CCOc1ccc(/C=N/n2cnnc2)cc1OC | –
35 | 5.69 µM | 5.44 µM | Oc1ccc(/C=N/n2cnnc2)cc1O | –
